Screens: PubChem, several laboratories
mHtt clearance: compounds clearing mutant huntingtin protein; HeLa Exon1htt(103Q)mCFP, aggregate imaging; zero = plate's median compound well; inhibition, % at 1.5 µM; 47,000 compounds, 0.42% hits; AID 853;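 active = inhibition of aggregate fluorescence above about 70%, also judged a hit by eye on the cell image, limit read from the data, passing the limit was not always enough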;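 note: cells exposed to compound for three days before fixation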
AP ELISA ortho: alternative pathway complement inhibition, orthogonal assay; 62,000 compounds, 0.08% hits; Human serum alternative complement pathway, LPS-coated ELISA, C3 deposition; tested in compound mixtures; inhibition, % at 5 µM;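 active = inhibition above 30% in each of the two pooled mixtures holding the compound, so the lower value exceeds 30%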
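Medium: diluted human serum in Mg2+-EGTA GVB++. Assay system: human serum complement alternative pathway, C3 deposition onto LPS. Also added: Plate-bound LPS. Technique: Anti-C3 ELISA, OD 450 nm. Measure: percent inhibition. Incubation: 1 h at 37 °C. Dosing: 5 µM each compound, pools of ten, 50 µM per pool.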
M1 antagonist: blocks the rat M1 muscarinic receptor response to acetylcholine; B-score at 10 µM; CHO-M1 cells, Fluo-4 calcium, ACh EC80 antagonist mode; hits give low values; AID 628; P08482; 64,000 compounds, 3.4% hits;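 active = calcium fluorescence response, raw or row-and-column corrected B-score, differing from the plate sample mean either way at a set confidence level, mostly lower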
Target sequence (P08482 whole entry, looked up): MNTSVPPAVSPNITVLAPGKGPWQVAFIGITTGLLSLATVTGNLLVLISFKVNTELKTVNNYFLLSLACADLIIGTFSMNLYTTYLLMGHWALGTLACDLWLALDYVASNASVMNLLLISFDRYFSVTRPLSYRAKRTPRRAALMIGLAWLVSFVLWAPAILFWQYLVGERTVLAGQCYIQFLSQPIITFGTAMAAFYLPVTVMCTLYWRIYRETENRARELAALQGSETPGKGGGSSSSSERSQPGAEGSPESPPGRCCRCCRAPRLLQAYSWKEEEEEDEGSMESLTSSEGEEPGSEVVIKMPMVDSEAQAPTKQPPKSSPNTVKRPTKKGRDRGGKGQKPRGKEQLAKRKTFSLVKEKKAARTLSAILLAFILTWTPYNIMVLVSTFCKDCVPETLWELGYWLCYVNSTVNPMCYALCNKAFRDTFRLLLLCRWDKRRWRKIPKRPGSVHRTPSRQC
M1 ag: M1 muscarinic receptor agonism; 64,000 compounds, 3% hits; B-score at 10 µM; CHO-M1 cells, Fluo-4 calcium fluorescence, agonist mode; hits give high values; AID 626;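 active = fluorescence rise, raw or as B-score row- and column-corrected plate score, outside the 99.7% band of its plate's samples, either direction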
D1 mod: D1 dopamine receptor (human) allosteric modulation; B-score at 10 µM; HEK293 D1, CRE-luciferase, dopamine EC30 potentiation; actives deviate in either direction; 58,000 compounds, 5.9% hits; P21728; AID 641;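 active = luminescence count or its row- and column-corrected plate score outside the 99.7% band of the plate's sample wells, on either side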
Hits are given with their value; - = inactive; . = not tested or not shown. The list is not random: actives were taken first. Their share in the collection is about 9%.

SMILES | mHtt clearance | AP ELISA ortho | M1 antagonist | M1 ag | D1 mod
Cc1ccc(C(=O)Nc2ccc(Cl)cn2)cc1 | . | - | - | - | -4.1
CCn1c(=O)cc(SCC(=O)NCCCN2CCN(c3ccc(F)cc3)CC2)c2ccccc21 | - | - | - | - | -3.66
COc1ccc(S(=O)(=O)N2CCN(CC(=O)Nc3cc(C(F)(F)F)ccc3Cl)CC2)cc1 | . | - | - | - | .
Cn1ccnc1SCc1cn2cc(Br)ccc2n1 | - | - | - | - | -4.67
CN(C)CCn1c(C(=O)Nc2ccccc2)cc2ccccc21 | - | - | - | - | -2.7
COc1cccc(-n2c(SCC(=O)OC(C)C)nnc2-c2cccnc2)c1 | - | - | 2.7 | - | -
Cc1cc2n(n1)C(c1ccc(O)cc1)Nc1ccccc1-2 (centres undefined) | - | - | - | - | -
CCn1cc(C(=O)NCC2CCCO2)c(=O)c2cc(S(=O)(=O)N3CCC(C)CC3)ccc21 (centres undefined) | . | - | - | - | -4.8
Cc1ccccc1NC(=O)NCCCN1CCN(C2CCCCC2)CC1 | - | - | - | - | -
Cc1cc(N2CCN(C(c3ccccc3)c3ccccc3)CC2)n2ncnc2n1 | . | - | - | - | -
COc1ccc(N(C(=O)c2ccco2)S(=O)(=O)c2cc(OC)ccc2OC)cc1 | - | - | 1.9 | - | -2.2
CCOC(=O)c1[nH]c(C)c(/C(O)=C2\C(=O)C(=O)N(CCN(C)C)C2c2ccco2)c1C (centres undefined) | . | - | -2.3 | - | -
Cc1ccc(-n2nc3ccc(N)cc3n2)cc1 | . | - | - | - | -4.4
COc1ccc(CN2CCCCC2C(=O)Nc2ccc(OC)c(OCC(C)C)c2)cc1OC (centres undefined) | - | . | . | . | .
CC1CCCC(C)N1CCNC(=O)CCn1nc(-c2ccccc2)ccc1=O (centres undefined) | . | - | - | - | -
CC(=O)C1C(c2ccc(OC(F)F)cc2)NC(=O)NC1(O)C(F)(F)F (centres undefined) | . | - | - | - | -
CCOCCc1nnc(NC(=O)c2cccs2)s1 | . | - | - | - | -
O=C(Nc1ccc(CN2CCOCC2)cc1)c1cc2ccccc2oc1=O | . | - | - | - | -5.6
O=C(O)C1C2C=CC(C2)C1C(=O)NCc1ccccn1 (centres undefined) | . | - | 2.7 | - | -
COc1cccc(CNn2cnnc2)c1OCc1ccc(F)cc1 | - | - | - | - | -4.9
Cc1cccc(-n2ncc3c(N4CCC(C)CC4)ncnc32)c1 | - | - | - | - | -4.27
COc1ccc(CCN2C(=O)c3ccncc3C2=O)cc1OC | - | . | . | . | .
COc1ccccc1C1NC(=O)NC(C)=C1C(C)=O (centres undefined) | 71.1 | - | - | - | -
O=C(NCCN1CCOCC1)NC1(C(F)(F)F)Oc2ccc(Cl)cc2O1 (centres undefined) | . | - | - | - | -
CCC(C)C(=O)Nc1nc(C)c(-c2csc(Nc3cc(Cl)ccc3OC)n2)s1 (centres undefined) | 71.9 | . | . | . | .
SMILES | mHtt clearance | AP ELISA ortho | M1 antagonist | M1 ag | D1 mod
C=CCn1cc(C(=O)NCCCOC)c(=O)c2cc(S(=O)(=O)N3CCC(C)CC3)ccc21 | . | - | - | - | 4.1
CCOC(=O)c1cc2c(=O)n3cccc(C)c3nc2n(CCc2ccccc2)c1=N | . | - | - | - | -
O=C(Nc1ccc(F)c(F)c1)c1ccc2c(c1)OCO2 | . | - | - | - | -
Cc1ccc(Cc2nnc3n(-c4ccccc4)nc(C(=O)c4ccccc4)n3c2=O)cc1 | - | . | . | . | .
CCOC(=O)c1oc2c(CN3CCN(C)CC3)c(O)ccc2c(=O)c1-c1ccccc1OC | - | - | 0.81 | - | -
CN(C)c1nc(SCC#N)nc(N(C)C)n1 | 72 | - | - | - | -
COc1ccc(C(C)(C)C)cc1NC(=O)Nc1ccc2c(c1)OCO2 | . | - | - | - | -
Cn1c(C(=O)O)c(CC(=O)NCc2cccnc2)c2ccccc21 | . | - | - | - | -
COc1ccc(-c2cc(C(F)(F)F)n3nc(C(=O)N4CCCC4)cc3n2)cc1 | . | - | 1.8 | - | -
CC(=O)Nc1cccc(-c2csc(NCc3ccco3)n2)c1 | . | - | - | - | -
N#Cc1c(/N=C/c2cccs2)sc2c1CCCCC2 | - | - | - | - | -3.6
Cn1c(=O)cc(SCC(=O)NCCCN2CCN(c3ccccc3F)CC2)c2ccccc21 | . | - | - | - | -
CCOc1ccc(Nc2c3c(nc4ncnn24)CC(C)CC3)cc1 (centres undefined) | . | . | 2.4 | - | -
CCCc1cc(N2CCN(c3ccccn3)CC2)n2nc(C)c(-c3ccccc3)c2n1 | . | - | - | - | .
COc1ccc(C(c2sc3ncnn3c2O)N2CC(C)OC(C)C2)cc1OC (centres undefined) | - | - | - | - | .
Cc1nc(NCCc2cnc[nH]2)c2oc3ccccc3c2n1 | . | - | - | - | -
COc1cccc(C2CC(c3cccc(C)c3)n3ncnc3N2)c1 (centres undefined) | . | - | - | - | -
Cc1nonc1NC(=O)CSc1nc2cc(Cl)ccc2c2c1CCCC2 | . | - | - | - | -2.49
CCOC(=O)C1CCCN(Cc2cc(Br)ccc2OC)C1 (centres undefined) | . | - | . | . | -
COc1ccc(/C(O)=C2/C(=O)C(=O)N(CCN(C)C)C2c2ccccc2)cc1Cl (centres undefined) | . | - | 1 | - | .
COc1ccc(/C(O)=C2/C(=O)C(=O)N(CCCN(C)C)C2c2ccco2)cc1Cl (centres undefined) | . | - | - | 35 | -
CCn1ncc2c(OCc3ccc(C#N)cc3)cc(C)nc21 | . | - | - | - | -
COc1ccc(-c2nsc3c(N4CCCC4)ncnc23)cc1 | - | - | - | - | -4.4
Cc1ccc(-n2c(SCC(=O)NCC3CCCO3)nc3n[nH]c(C)c3c2=N)cc1Cl (centres undefined) | . | . | - | - | -
CSc1nc2c(cnn2-c2ccc(C)c(C)c2)c(=O)[nH]1 | . | - | - | - | -
SMILES | mHtt clearance | AP ELISA ortho | M1 antagonist | M1 ag | D1 mod
COc1ccc(OC)c2c(C)cc(N3CCCN(C)CC3)nc12 | . | - | - | - | .
CCn1cc(C(=O)N2CCCc3ccccc32)c2cc(OC)c(OC)cc2c1=O | - | - | 0.88 | - | -
CC1CCCN(c2ncnc3c2cnn3-c2ccccc2)C1 (centres undefined) | . | - | - | - | -7.6
CCOc1ccc(C2C(C#N)=C(N)SC(N)=C2C#N)c(OCC)c1 | - | - | - | - | -
O=C(CN(Cc1ccccc1)S(=O)(=O)c1ccc(F)cc1)NCCC1=CCCCC1 | 76 | . | . | . | .
COc1cc2c(cc1OC)C(C)N(C(=O)CCN1C(=O)C3C4C=CC(C4)C3C1=O)CC2 (centres undefined) | . | - | - | - | -
O=S1(=O)C=C(SCc2cccc(Cl)c2)Nc2ccccc21 | - | . | . | . | .
COc1ccccc1-c1c(C)oc2c(CN3CCN(C)CC3)c(O)ccc2c1=O | . | - | - | - | .
COc1ccc(NCc2nnc(SCC(=O)c3ccc(OC)cc3)n2C)cc1 | . | - | - | - | -
CCOc1ccccc1N=c1oc2cc(O)ccc2cc1C(=O)NCC1CCCO1 (centres undefined) | - | . | . | . | .
Cc1sccc1C1C(C#N)=C(N)SC(N)=C1C#N | . | . | - | 130 | -
CC(C)CCNC(=O)Cn1c(NCCC(C)C)nc2c1c(=O)n(C)c(=O)n2C | - | - | 1.3 | - | -
COC(=O)c1cc2c(=O)n3ccccc3nc2n(C)c1=N | . | 31.7 | - | - | -
O=C(NCN1C(=O)C2C3C=CC(C3)C2C1=O)Nc1nccs1 (centres undefined) | - | - | - | - | -
Cn1nc(-c2ccc(Cl)cc2)c2cc(C(=O)N3CCCC3)sc21 | - | - | - | - | -3.2
CC(C)(C)n1ncc2c(=O)n(CC(=O)NCc3ccccc3)cnc21 | . | - | - | - | -5.4
